These results are taken from ChEMBL document CHEMBL4177556, “Novel 5-HT7R antagonists, arylsulfonamide derivatives of (aryloxy)propyl piperidines: Add-on effect to the antidepressant activity of SSRI and DRI, and pro-cognitive profile” (Bioorg Med Chem, 2017).

Structures are written as SMILES. Active and inactive are the calls of the source. A value given as a limit tells only on which side of the number the result lay.

Data set [1] concerns the target 5-hydroxytryptamine receptor 6 (Homo sapiens, UniProt P50406). Description: Displacement of [3H]-LSD from human 5-HT6 receptor expressed in HEK293 or CHO-K1 cells after 1 hr by microbeta counting analysis. It counts as cell-based. Put shortly:
(§1)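 Membranes from stably transfected HEK293 or CHO-K1 cells, homogenized, centrifuged twice at 35,000g, with 15 min at 37 °C in between. Receptor-specific Tris-HCl buffers with MgCl2, plus EDTA, pargyline or ascorbate as applicable. Incubated 1 h at 37 °C (5-HT1A at room temperature), filtered, and bound radioactivity counted.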
In general terms: Displacement assays read how much labelled ligand stays bound in the presence of the test substance.

In data set [2] the target is T1, 5-hydroxytryptamine receptor 7 (Homo sapiens, UniProt P34969). Description: Displacement of [3H]-5-CT from human 5-HT7b receptor expressed in HEK293 cells after 1 hr by microbeta counting analysis. Type of data set: cell-based. In outline: as §1
For data set [3], the target named is T2, 5-hydroxytryptamine receptor 1A (Homo sapiens, UniProt P08908).
T2 sequence (P08908 whole entry): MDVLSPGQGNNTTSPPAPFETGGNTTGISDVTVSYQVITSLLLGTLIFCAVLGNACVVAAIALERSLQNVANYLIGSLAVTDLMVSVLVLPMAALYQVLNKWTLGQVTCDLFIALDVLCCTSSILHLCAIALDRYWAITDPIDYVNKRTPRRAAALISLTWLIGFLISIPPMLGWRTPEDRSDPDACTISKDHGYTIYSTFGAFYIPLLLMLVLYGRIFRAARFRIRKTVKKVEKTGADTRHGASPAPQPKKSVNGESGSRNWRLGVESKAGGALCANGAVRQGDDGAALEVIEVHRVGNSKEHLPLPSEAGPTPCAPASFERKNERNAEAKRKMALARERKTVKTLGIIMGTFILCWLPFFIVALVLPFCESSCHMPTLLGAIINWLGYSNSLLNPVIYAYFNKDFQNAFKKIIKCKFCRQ
Description: Displacement of [3H]-8-OH-DPAT from human 5-HT1A receptor expressed in HEK293 or CHO-K1 cells after 1 hr by microbeta counting analysis. It counts as cell-based. Put shortly:
as §1

Data set [4] addresses 5-hydroxytryptamine receptor 2A (Homo sapiens, UniProt P28223). Description: Displacement of [3H]-Ketanserin from human 5-HT2A receptor expressed in HEK293 or CHO-K1 cells after 1 hr by microbeta counting analysis. It counts as cell-based. In outline: as §1
For data set [5], the target named is D(2) dopamine receptor (Homo sapiens, UniProt P14416). Description: Displacement of [3H]-Raclopride from human dopamine D2L receptor expressed in HEK293 or CHO-K1 cells after 1 hr by microbeta counting analysis. It counts as cell-based. In outline:
as §1

Data set [6] is filed under the species Homo sapiens. Description: Selectivity ratio of Ki for human 5-HT1A receptor to Ki for human 5-HT7b receptor.
Data set [7] addresses T1, 5-hydroxytryptamine receptor 7. Description: Antagonist activity at human 5-HT7b receptor expressed in HEK293 cells assessed as inhibition of 5-CT induced cAMP accumulation after 30 mins by LANCE based TR-FRET assay. Type of data set: functional, cell-based. In outline:
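Stable 5-HT7 HEK293 cells in DMEM with 10% dialysed FBS and G418, harvested at 90% confluence, washed in warm PBS, and resuspended in HBSS/5 mM HEPES/0.5 mM IBMX/0.1% BSA. Compound incubated with cells for 30 min at room temperature against 5-CT (10 nM). Cells lysed with Eu-cAMP/ULight-anti-cAMP for 1 h at room temperature, then LANCE cAMP read-out. Triplicate at 8 concentrations.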
For orientation: Cyclic AMP is a second messenger, typically raised through Gs and lowered through Gi signalling.

Data set [8] deals with Sodium-dependent serotonin transporter (Homo sapiens) (UniProt P31645). Description: Displacement of [3H]imipramine from recombinant human SERT at 1 uM after 60 mins by scintillation counting analysis relative to control. Put shortly:
(§2)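 Transporter and α1-adrenergic binding run externally by Eurofins Cerep using their standard protocols. Reported as % inhibition of control specific binding.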

Data set [9] has as its target Sodium-dependent dopamine transporter (Homo sapiens) (UniProt Q01959). Description: Displacement of [3H]BTCP from recombinant human DAT at 1 uM after 120 mins by scintillation counting analysis relative to control. In outline:
as §2

Data set [10] has as its target Sodium-dependent noradrenaline transporter (Homo sapiens) (UniProt P23975). Description: Displacement of [3H]nisoxetine from recombinant human NET at 1 uM after 120 mins by scintillation counting analysis relative to control. Put shortly:
as §2

Data set [11] relates to Mus musculus. Description: Antidepressant-like activity in Swiss albino mouse assessed as decrease in immobility time at 0.625 to 2.5 mg/kg measured during last 4 mins of 6 mins test by forced swim test relative to control. It counts as functional. Further details: scale not given: the % may be the effect or the level left. In outline:
(§3)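 Porsolt swim test in male Swiss albino mice (22–26 g), 7–10 per dose, each used once, run 09:00–14:00 by a blinded observer. Drugs in distilled water, i.p. at 10 ml/kg: escitalopram 30 min before test, others 60 min. Immobility scored during the last 4 min of a 6 min swim at 23–25 °C. One-way ANOVA with Bonferroni vs vehicle.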

The subject of data set [12] is Mus musculus. Description: Antidepressant-like activity in C57BL/6J mouse assessed as increase in force of fights at 2.5 mg/kg measured during 6 mins session by tail suspension test. Type of data set: functional, organism-based. Put shortly: (§4)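 Male C57BL/6J mice (22–26 g), 7–9 per group. Compound in distilled water, i.p. at 10 ml/kg, 60 min before test. Mice suspended by tail from a strain-gauge hook for 6 min. Struggling episodes, average event force and immobility (force below 0.20 N threshold) recorded automatically. One-way ANOVA with Bonferroni; mean ± SEM.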

The subject of data set [13] is Mus musculus. Description: Antidepressant-like activity in C57BL/6J mouse assessed as decrease in immobility time at 2.5 mg/kg measured during 6 mins session by tail suspension test. It counts as functional, organism-based. In outline: as §4
Data set [14] relates to Mus musculus. Description: Antidepressant-like activity in C57BL/6J mouse assessed as increase in number of fight episodes at 1.25 mg/kg measured during 6 mins session by tail suspension test. It counts as functional, organism-based. Put shortly: as §4
For data set [15], the system named is Rattus norvegicus. Description: Cognitive enhancement effect in Sprague-Dawley rat memory impairment model assessed as reversal of natural forgetting impairment administered ip 30 mins prior to test measured after 24 hrs by novel object recognition test. Type of data set: functional, organism-based. In outline: (§5)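 Male Sprague–Dawley rats (about 250 g), handled and acclimatized. Habituated to an open field arena (25 lx) for 5 min, 24 h before testing. Two 3-min trials (T1, T2) separated by a 24 h inter-trial interval. Drug given i.p. 30 min before T1. Object exploration video-tracked; discrimination index = (EB−EA)/(EA+EB).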

In data set [16] the test system is Mus musculus. Description: Antidepressant-like activity in Swiss albino mouse assessed as decrease in immobility time at 0.312 mg/kg cotreated with 0.625 mg/kg of escitalopram measured during last 4 mins of 6 mins test by forced swim test relative to control. Type of data set: functional. The arrangement: scale not given: the % may be the effect or the level left. Put shortly: (§6)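 Male Swiss albino mice, 7–10 per group. Test compound (i.p., 60 min pre-test) co-given with reboxetine or bupropion (60 min) or escitalopram (30 min), all in distilled water at 10 ml/kg. Placed in a water cylinder (10 cm water, 23–25 °C) for 6 min; immobility scored over the last 4 min by a blinded observer. Two-way ANOVA with Bonferroni.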

Data set [17] has as its system Mus musculus. Description: Antidepressant-like activity in Swiss albino mouse assessed as decrease in immobility time at 0.312 mg/kg cotreated with 1.25 mg/kg of bupropion measured during last 4 mins of 6 mins test by forced swim test. It counts as functional, organism-based. In outline: as §6
Data set [18] has as its system Mus musculus. Description: Toxicity in mouse assessed as effect on spontaneous locomotory activity at 0.312 to 2.5 mg/kg, ip administered 60 mins prior to testing measured for 6 mins. It counts as organism-based. The note with it: in vivo, 0.1 h. In outline:
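Swiss albino or C57BL/6J mice habituated 30 min in activity cages. Ambulation counted from 2–6 min (matching the swim test) or over 6 min (matching the tail suspension test) with an infrared multi-channel activity monitor. Dosing i.p. as for the behavioral tests.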

The target in data set [19] is Adrenergic receptor alpha-1 (Homo sapiens) (UniProt P35348+P25100+P35368). Description: Binding affinity to alpha1-adrenergic receptor (unknown origin) at 1 uM relative to control. It counts as protein assay. In outline:
as §2

The test system of data set [20] is Mus musculus. Description: Antidepressant-like activity in C57BL/6J mouse assessed as increase in number of fight episodes at 0.625 to 1.25 mg/kg measured during 6 mins session by tail suspension test. It counts as functional, organism-based. Put shortly:
as §4

Data set [21] deals with Mus musculus. Description: Antidepressant-like activity in C57BL/6J mouse assessed as decrease in immobility time at 1.25 mg/kg measured during 6 mins session by tail suspension test. Type of data set: functional, organism-based. Put shortly: as §4
Data set [22] concerns Mus musculus. Description: Antidepressant-like activity in Swiss albino mouse assessed as decrease in immobility time at 10 mg/kg measured during last 4 mins of 6 mins test by forced swim test relative to control. It counts as functional. The arrangement: scale not given: the % may be the effect or the level left. Put shortly: as §3
The subject of data set [23] is Mus musculus. Description: Antidepressant-like activity in C57BL/6J mouse at 2.5 mg/kg measured during 6 mins session by tail suspension test. Type of data set: functional, organism-based. In outline: as §4
The subject of data set [24] is Rattus norvegicus. Description: Cognitive enhancement effect in Sprague-Dawley rat memory impairment model assessed as reversal of natural forgetting impairment at 1 mg/kg, ip administered 30 mins prior to test measured after 24 hrs by novel object recognition test. Type of data set: functional, organism-based. In outline:
as §5

T1 sequence (P34969 whole entry): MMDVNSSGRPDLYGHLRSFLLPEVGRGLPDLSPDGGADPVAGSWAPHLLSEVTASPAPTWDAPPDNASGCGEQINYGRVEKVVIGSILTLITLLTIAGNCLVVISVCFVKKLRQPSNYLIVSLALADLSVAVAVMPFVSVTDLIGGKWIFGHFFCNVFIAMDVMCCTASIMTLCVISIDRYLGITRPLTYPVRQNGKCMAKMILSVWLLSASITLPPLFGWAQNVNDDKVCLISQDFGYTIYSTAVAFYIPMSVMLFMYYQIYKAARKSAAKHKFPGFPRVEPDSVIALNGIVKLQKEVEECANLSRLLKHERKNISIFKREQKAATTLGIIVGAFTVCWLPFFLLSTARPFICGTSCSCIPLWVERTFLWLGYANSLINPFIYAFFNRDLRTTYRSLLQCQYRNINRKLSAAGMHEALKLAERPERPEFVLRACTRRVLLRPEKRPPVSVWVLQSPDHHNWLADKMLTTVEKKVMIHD
Chain of Sodium-dependent dopamine transporter (Homo sapiens) (Q01959 whole entry): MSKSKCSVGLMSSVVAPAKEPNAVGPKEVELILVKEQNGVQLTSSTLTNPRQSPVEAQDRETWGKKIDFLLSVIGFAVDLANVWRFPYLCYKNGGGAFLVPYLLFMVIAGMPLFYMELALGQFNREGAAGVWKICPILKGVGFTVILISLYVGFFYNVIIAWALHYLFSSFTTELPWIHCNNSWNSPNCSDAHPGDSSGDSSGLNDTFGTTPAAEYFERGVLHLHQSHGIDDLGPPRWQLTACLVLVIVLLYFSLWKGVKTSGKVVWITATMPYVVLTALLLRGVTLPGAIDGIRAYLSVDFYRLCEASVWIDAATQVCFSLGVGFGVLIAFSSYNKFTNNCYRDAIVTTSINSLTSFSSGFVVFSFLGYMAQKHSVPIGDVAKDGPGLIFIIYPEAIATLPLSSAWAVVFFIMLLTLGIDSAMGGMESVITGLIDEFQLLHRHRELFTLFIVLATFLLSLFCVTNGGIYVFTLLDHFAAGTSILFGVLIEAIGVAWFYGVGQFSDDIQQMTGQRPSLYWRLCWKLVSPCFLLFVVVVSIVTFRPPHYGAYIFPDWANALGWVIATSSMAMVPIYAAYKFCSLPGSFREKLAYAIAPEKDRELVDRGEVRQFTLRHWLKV
Chain of D(2) dopamine receptor (P14416 whole entry): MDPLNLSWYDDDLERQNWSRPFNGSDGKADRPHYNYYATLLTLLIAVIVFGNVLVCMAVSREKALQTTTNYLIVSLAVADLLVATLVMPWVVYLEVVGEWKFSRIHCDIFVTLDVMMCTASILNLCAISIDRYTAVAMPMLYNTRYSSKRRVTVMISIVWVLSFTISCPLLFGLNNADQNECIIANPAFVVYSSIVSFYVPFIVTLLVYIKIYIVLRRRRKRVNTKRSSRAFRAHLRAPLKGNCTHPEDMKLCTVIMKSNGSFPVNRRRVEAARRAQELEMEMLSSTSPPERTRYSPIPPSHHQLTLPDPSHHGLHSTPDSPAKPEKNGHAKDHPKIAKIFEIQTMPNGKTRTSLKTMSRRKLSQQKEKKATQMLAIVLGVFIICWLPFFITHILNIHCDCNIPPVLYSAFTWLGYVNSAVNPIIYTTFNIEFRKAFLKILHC
Chain of 5-hydroxytryptamine receptor 2A (P28223 whole entry): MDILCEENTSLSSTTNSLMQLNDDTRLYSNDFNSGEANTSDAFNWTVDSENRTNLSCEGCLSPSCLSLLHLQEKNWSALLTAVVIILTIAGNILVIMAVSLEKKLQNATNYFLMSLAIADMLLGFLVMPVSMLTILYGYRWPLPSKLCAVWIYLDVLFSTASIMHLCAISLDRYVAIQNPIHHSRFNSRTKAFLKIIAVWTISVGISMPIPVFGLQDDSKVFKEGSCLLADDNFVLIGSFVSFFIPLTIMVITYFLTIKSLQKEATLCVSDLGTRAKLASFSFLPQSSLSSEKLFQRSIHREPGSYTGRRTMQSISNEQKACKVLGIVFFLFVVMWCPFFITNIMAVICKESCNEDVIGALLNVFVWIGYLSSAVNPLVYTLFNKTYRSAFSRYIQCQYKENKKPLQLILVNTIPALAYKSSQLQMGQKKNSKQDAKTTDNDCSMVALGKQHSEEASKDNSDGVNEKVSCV
Chain of 5-hydroxytryptamine receptor 6 (P50406 whole entry): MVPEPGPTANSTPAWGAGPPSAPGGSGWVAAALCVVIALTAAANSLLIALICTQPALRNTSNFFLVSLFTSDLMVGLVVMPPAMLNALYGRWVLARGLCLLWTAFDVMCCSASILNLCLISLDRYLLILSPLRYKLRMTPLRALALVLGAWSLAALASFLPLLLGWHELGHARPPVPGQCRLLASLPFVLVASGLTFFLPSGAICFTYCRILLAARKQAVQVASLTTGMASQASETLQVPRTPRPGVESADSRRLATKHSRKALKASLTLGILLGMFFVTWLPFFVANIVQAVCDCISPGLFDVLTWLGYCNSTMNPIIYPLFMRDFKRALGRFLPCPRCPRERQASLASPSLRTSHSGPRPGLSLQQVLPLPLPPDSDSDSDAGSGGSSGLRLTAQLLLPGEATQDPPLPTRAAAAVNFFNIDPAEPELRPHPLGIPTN
Chain of Sodium-dependent serotonin transporter (Homo sapiens) (P31645 whole entry, looked up): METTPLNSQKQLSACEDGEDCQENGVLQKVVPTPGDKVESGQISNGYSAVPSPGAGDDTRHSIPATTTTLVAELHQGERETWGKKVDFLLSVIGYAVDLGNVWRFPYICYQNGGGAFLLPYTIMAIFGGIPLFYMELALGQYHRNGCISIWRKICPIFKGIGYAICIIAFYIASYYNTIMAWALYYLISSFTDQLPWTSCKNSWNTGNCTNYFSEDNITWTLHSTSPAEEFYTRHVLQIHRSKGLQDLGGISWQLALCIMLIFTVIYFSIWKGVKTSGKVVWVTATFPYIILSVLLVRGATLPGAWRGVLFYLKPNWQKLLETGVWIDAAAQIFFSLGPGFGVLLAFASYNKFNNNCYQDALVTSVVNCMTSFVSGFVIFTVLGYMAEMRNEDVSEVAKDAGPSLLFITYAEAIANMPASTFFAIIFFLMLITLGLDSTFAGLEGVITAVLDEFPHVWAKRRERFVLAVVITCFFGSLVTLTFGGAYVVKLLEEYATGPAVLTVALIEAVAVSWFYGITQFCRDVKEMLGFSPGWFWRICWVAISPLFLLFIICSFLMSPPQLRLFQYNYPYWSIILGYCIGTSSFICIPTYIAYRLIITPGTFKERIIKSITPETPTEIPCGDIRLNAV
Chain of Sodium-dependent noradrenaline transporter (Homo sapiens) (P23975 whole entry): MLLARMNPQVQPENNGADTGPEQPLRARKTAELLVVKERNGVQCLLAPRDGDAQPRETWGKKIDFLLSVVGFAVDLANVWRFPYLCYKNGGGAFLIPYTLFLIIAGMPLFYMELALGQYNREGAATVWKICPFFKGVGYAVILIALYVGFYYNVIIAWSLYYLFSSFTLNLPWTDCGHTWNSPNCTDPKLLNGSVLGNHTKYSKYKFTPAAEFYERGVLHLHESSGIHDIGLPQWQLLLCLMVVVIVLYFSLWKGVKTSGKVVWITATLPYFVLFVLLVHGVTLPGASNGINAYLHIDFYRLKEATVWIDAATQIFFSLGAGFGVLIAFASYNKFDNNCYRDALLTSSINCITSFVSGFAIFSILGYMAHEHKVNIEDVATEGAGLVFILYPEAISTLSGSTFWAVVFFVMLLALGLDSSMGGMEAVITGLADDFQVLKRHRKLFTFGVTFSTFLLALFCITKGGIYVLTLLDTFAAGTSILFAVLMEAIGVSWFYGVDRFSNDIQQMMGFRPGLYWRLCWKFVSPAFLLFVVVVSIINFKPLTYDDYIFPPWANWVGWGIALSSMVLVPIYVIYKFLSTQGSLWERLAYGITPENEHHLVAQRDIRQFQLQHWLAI

Usually Ki stands for a dissociation constant, usually derived from enzyme kinetics or from competition with a known ligand. As a reminder, the Kb is the equilibrium dissociation constant of an antagonist, usually derived from a functional assay. For `CC(C)c1ccccc1OCCCN1CCC(NS(=O)(=O)c2ccc(F)cc2)CC1`, the inhibitory constant (Ki) in data set [1] amounted to 268 nM; in data set [2], 32 nM; in [3], 2080 nM; in data set [4] it was 1350 nM; in data set [5], 328 nM. Moreover, the Ratio Ki in data set [6] was 65. Besides, in data set [7], the Kb stood at 1 nM. Moreover, the Activity is 79% in data set [8]; under 10% in data set [9]; under 10% in data set [10]; 19 - 53% in data set [11]; “Dose-dependent effect” in data set [15]; 32.6% in data set [16]. The Activity entry in data set [18] was “Non-Toxic”. Besides, the outcome in data set [12], in [13], in [14] and in data set [17] was Active.

Consider `O=S(=O)(NC1CCN(CCCOc2ccccc2-c2ccccc2)CC1)c1cccc(Cl)c1`, for which the Ki in [2] turned out to be 52 nM; in data set [3], 1630 nM. The Ratio Ki in data set [6] worked out at 31.

`O=S(=O)(NC1CCN(CC(O)COc2ccccc2-c2ccccc2)CC1)c1cccc(Cl)c1` (stereo not drawn): the Ki in data set [1] was determined as 295 nM; in data set [2], 33 nM; in data set [3] it was 1330 nM; in data set [4], 2110 nM; in data set [5], 343 nM. Moreover, in data set [6], the Ratio Ki was determined as 40. Also, in data set [7], the Kb is 25 nM. The Activity in data set [8] was under 40%; in data set [9], under 40%; in [10], under 40%; in [19], under 10%; in data set [11], 28 - 46%; in data set [15] it was “Dose-dependent effect”. Moreover, the Activity in [16] was 25.4%; in data set [18], “Non-Toxic”. The outcome in data set [20], in data set [12], in data set [13], in [21] and in data set [17] was Active.

As for `CC1CCN(CC[C@H]2CCCN2S(=O)(=O)c2cccc(O)c2)CC1`, in data set [22], the Activity is 31%. In addition, the result in data set [23] and in data set [24] was Active.

For `CC(C)c1ccccc1OCCCN1CCC(NS(=O)(=O)c2cccc(F)c2)CC1`, the values for the Ki in data set [2] and in [3] were 52 nM and 1790 nM, respectively. For the same compound, the Ratio Ki in [6] was found to be 34.

With `CC(COc1ccccc1-c1ccccc1)N1CCC(NS(=O)(=O)c2ccc(F)cc2)CC1` (stereo not drawn), the Ki amounted to 34 nM in data set [2] and 297 nM in [3]. The Ratio Ki in [6] turned out to be 9.

As to `CC(COc1ccccc1-c1ccccc1)N1CCC(NS(=O)(=O)c2cccc(Cl)c2)CC1` (stereo not drawn), the Ki stood at 32 nM in [2] and 696 nM in data set [3]. Moreover, the Ratio Ki in [6] was determined as 22.
